Test results reported in article PMC5809185 (Parasitology international, 2018).
Like-named read-outs stand apart in the source and are kept apart here.

Tests used:
[1] = tested on: T. gondii RH-dTom tachyzoites; assay: In vivo T. gondii survival study; set-up: species or system Swiss Webster CFW mice; conditions: lethal dose of T. gondii strain RH tachyzoites
hepatocytes (HC04) = conditions: read-out: HC04 IC50; cytotoxicity; ref Guigemende 2010; cited from earlier work
[2] = tested on: T. gondii RH-dTom tachyzoites in pretreated HFF cells; assay: Host cell pre-treatment assay; assay type: cell-based, Toxoplasma gondii; conditions: HFF cells exposed to 10 μM for 24 h, washed, then infected with RH-dTom
In short: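 HFF seeded at 20,000 cells/well in D10 and grown to confluence. Treated with 10 μM test compound for 24 h, then washed three times with D10 media. Infected with 2,000 RH-dTom (red fluorescent dTomato) tachyzoites. Parasite growth read by fluorescence at day 5 (methods) or day 4 (figure legend) post-infection. Run in triplicate.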

[3] = tested on: Human foreskin fibroblast (HFF); conditions: read-out: HFF IC50; cytotoxicity; ref Guigemende 2010; cited from earlier work
kidney (HEK293) = conditions: read-out: HEK293 IC50; cytotoxicity; ref Guigemende 2010; cited from earlier work
[4] = Kinetic aqueous solubility by nephelometry; assay type: physicochemical; conditions: pH 6.5 phosphate buffer; 30 min at room temperature; 1% DMSO
[5] = tested on: murine-derived macrophage (NR-9456); assay: Cell toxicity assay; assay type: cell-based; conditions: read-out: NR-9456 IC50, 24 h
In short: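 Bone marrow-derived murine macrophages kept in D10 (DMEM, 10% heat-inactivated bovine serum, 2 mM L-glutamine, penicillin/streptomycin, 20% Medium 199, gentamicin) at 37°C, 5% CO2. Grown to confluence in 96-well plates, then exposed to test compound at 0 to 100 μM for 24 h. Alamar blue added for 4 h, and fluorescence read for IC50.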

[6] = tested on: five mammalian cell lines (HFF, HEK293, HC04, RAJI, NR-9456); assay: Cytotoxicity across five mammalian cell lines / in vitro therapeutic index; assay type: cell-based; conditions: at the concentrations tested
[7] = Partition coefficient by gradient HPLC; assay type: physicochemical
[8] = tested on: Salmonella typhimurium (TA100 strain); assay: Bacterial reverse mutation; assay type: cell-based; conditions: for Ames Assay (TA100): 3x the averaged T. gondii IC50, 48 replicates, point mutagenicity
[9] = Metabolic stability in human liver microsomes; assay type: in vitro ADME; conditions: for CLint, in vitro / T1/2: 1 μM, 0.4 mg/mL protein
human albumin column = human albumin column (Homo sapiens, UniProt P02768); assay: Chromatography-based protein binding; assay type: in vitro ADME; conditions: plasma protein binding estimated using a chromatographic method
Chain of human albumin column (P02768 25-609): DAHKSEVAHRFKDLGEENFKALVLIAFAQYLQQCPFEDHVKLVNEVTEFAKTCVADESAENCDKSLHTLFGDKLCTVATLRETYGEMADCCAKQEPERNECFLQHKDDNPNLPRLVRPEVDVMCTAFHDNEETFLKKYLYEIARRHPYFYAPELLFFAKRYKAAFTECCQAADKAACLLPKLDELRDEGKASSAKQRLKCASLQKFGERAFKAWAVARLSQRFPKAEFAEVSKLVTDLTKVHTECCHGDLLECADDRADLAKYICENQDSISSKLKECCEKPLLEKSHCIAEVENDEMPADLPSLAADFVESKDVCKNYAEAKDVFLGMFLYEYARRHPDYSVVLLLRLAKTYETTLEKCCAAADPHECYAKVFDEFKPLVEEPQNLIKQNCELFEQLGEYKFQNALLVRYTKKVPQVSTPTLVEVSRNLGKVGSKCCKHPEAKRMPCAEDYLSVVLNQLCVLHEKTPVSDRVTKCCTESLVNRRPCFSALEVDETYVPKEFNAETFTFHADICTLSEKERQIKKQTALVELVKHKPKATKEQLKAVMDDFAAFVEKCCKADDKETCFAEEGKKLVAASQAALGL

[10] = Metabolic stability in mouse liver microsomes; assay type: in vitro ADME; conditions: for CLint, in vitro / T1/2: 1 μM, 0.4 mg/mL protein
B lymphocyte (RAJI) = conditions: read-out: RAJI IC50; cytotoxicity; ref Guigemende 2010; cited from earlier work
T. gondii = T. gondii inhibition in vitro; assay type: cell-based, Toxoplasma gondii
In short: (§1)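 Confluent HFF (20,000 cells/well, D10, 37°C, 5% CO2) infected with 2,000 dTomato-expressing tachyzoites (type I RH or type II PRU). Invasion allowed for 12 h, then media replaced. Test compound added at 0 to 100 μM in duplicate. Parasite fluorescence read at day 5 post-infection for IC50.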

T. gondii PRU-dTom = assay: T. gondii PRU-dTom; assay type: cell-based; conditions: Toxoplasma gondii, 120 h, read-out: T. gondii PRU-dTom IC50
In short: as §1

[11] = cytotoxicity, 0 to 100 μM, Alamar blue

Compound	IC50 (hepatocytes (HC04))	Decrease of T. gondii growth after host cell pre-treatment [2]	IC50 [3]	IC50 (kidney (HEK293))	Sol6.5 kinetic solubility [4]	IC50 [5, 11]	Cell lines whose growth was inhibited [6]	gLogD (pH 7.4) [7]	Ames Assay (TA100) [8]	Predicted EH (hepatic extraction ratio) [9]	CLint, in vitro [9]	T1/2 [9]	cPPB (% bound) (human albumin column)	CLint, in vitro [10]	T1/2 [10]	IC50 (B lymphocyte (RAJI))	also measured
CCOc1ccc(/C=C/c2nc(=O)c3ccccc3o2)cc1 [KG3]	> 40 µM	21%	> 40 µM	> 40 µM	1.2 to 2.2 µg/mL	> 100 µM	did not inhibit the growth of any of the five cell lines	2.8	Negative	0.88	129 μL/min/mg protein	9 min	99 % bound	>886 μL/min/mg protein	<2 min	> 40 µM	Mice spared (survival) ([1]; 20 mg/kg IP twice daily): 33%
CC(C)(C)c1cc(C2C(C#N)=C(N)OC3=C2C(=O)CCC3)cc(C(C)(C)C)c1O (stereo not drawn) [KG7]	3 µM	no effect	> 36 µM	> 36 µM	3.1 to 6.3 µg/mL	> 100 µM	2/5	3.9	Negative	0.97	746 μL/min/mg protein	2 min	93 % bound	>886 μL/min/mg protein	<2 min	3 µM	Effect on S. typhimurium growth in Ames assay ([8]; TA100 strain): appeared to inhibit S. typhimurium growth; Predicted EH (hepatic extraction ratio) [10]: >0.94
CC(C)(C)c1cc(/N=N/C(=O)c2ccncc2)cc(C(C)(C)C)c1O [KG8]	> 28 µM	no effect	> 28 µM	0.97 µM	3.1 to 6.3 µg/mL	> 100 µM	2/5	3.9	Negative	0.6	37 μL/min/mg protein	47 min	>99.5 % bound	180 μL/min/mg protein	10 min	0.68 µM	
CCc1nc(N)nc(N)c1-c1ccc(Cl)cc1 [Pyrimethamine, reference compound]	> 100 µM		> 100 µM	> 100 µM												> 100 µM	IC50 (T. gondii; Toxoplasma gondii, read-out: T. gondii IC50 in vitro): 0.25 to 1.5 µM; Mice spared (survival) ([1]; 21 mg/kg): 100%; IC50 ([5]; Mus musculus, Macrophage): > 100 µM; IC50 (T. gondii PRU-dTom): 0.79 µM
NNC(=O)c1ccncc1 [isoniazid]																	Efficacy against Toxoplasma gondii in vitro (T. gondii; data not shown): no efficacy
